# The list is not random: actives were taken first. Their share in the collection is about 4.2%.
# OX1R antag-1 – blocks the human orexin 1 receptor. O43613. OX1R-expressing cells, FRET antagonist read-out. inhibition, % at 6.6 µM. actives 1.8% (n = 330,000). AID 485270; in the data active means inhibition mostly above about 38%, no sharp cut-off; inactive means mostly below about 40%;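 further: 0% = agonist challenge alone and 100% = reference antagonist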
# GalR3 antagonist – human GalR3 antagonism; HEK293 GalR3-CNG cAMP membrane potential fluorescence; galR3 body fused to GalR1 C-terminus; AID 651719; O60755; actives 0.44% (n = 360,000); inhibition, % at 3 µM;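 active means inhibition above the screen-wide average plus 3 SD, cut at about 13% in these data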;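 further: forskolin and galanin both at EC90 stimulate the cells; cAMP rise reported by CNG channel membrane potential dye signal; 0% = forskolin plus galanin with DMSO and 100% = forskolin alone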
# Target sequence (O60755 1-299 limits assumed): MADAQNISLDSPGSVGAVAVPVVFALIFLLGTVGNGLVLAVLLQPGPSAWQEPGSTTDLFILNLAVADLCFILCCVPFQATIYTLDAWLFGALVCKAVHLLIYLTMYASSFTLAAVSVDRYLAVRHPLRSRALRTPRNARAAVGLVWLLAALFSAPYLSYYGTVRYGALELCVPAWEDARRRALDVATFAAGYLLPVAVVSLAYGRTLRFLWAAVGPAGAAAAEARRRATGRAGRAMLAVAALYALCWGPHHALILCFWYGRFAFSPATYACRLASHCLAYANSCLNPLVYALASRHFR
# TAAR1 antagonist – antagonists of human TAAR1; CHO RD-HGA16 TAAR1, Fluo-8 calcium fluorescence, antagonist; inhibition, % at 3 µM; actives 1.5% (n = 360,000);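 active means inhibition above a per-plate cutoff, the mean inhibition of test compounds on that plate plus 3 SD, cut at about 49% in these data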;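 further: 0% = DMSO plus EC80 beta-PEA response and 100% = DMSO alone without agonist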
# Target sequence (Q96RJ0 whole entry, looked up): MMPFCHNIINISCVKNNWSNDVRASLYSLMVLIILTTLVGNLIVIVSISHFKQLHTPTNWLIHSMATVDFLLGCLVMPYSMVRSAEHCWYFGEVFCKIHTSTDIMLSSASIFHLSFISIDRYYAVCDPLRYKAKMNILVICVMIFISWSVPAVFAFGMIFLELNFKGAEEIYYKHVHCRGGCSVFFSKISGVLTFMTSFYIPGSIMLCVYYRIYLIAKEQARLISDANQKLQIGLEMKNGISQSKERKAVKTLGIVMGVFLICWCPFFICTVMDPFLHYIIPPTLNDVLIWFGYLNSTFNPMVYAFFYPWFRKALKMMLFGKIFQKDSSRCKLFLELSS
#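 System: RD-HGA16 CHO cells with stable hTAAR1 and Gα16 | Probe or stimulus: EC80 β-phenethylamine stimulus | Dosing: 3 µM, single point | Times: Dye loading 75 min at 37 °C, then 30 min room temperature | Measured by: Fluo-8 calcium-sensitive fluorescence | Read-out basis: % inhibition of agonist calcium response | Replicates: n of 1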
# CHO parental Ca – signal in parental CHO cells, OX1R antagonist counter-screen; parental CHO-K1, ATP-induced calcium, Fluo-8 fluorescence; inhibition, % at 5.6 µM; actives 0.63% (n = 330,000);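 active means inhibition above that plate's mean sample inhibition plus 3 SD, cut at about 26% in these data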;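 further: 0% = ATP-challenged DMSO wells and 100% = DMSO wells without ATP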
#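 Test system: parental CHO cells; detection: calcium-sensitive Fluo-8 fluorescence; evaluation: percent inhibition of calcium signal; also added: ATP as calcium-mobilizing challenge; repeats: one well per compound; control set: ATP-challenged DMSO wells low, unchallenged DMSO wells high; compound: single nominal dose of 5.6 µM per compound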
# TAAR1 agonist – human TAAR1 agonism | CHO RD-HGA16 TAAR1, Fluo-8 calcium fluorescence; vehicle wells 0%, saturating PEA agonist 100% | activation, % at 3 µM | actives 0.99% (n = 360,000) | AID 624467;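 active means activation above the mean activation of all test compounds in the run plus 3 SD, cut at about 38% in these data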
#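 Repeats: no replicates (n 1) | Material: CHO-derived RD-HGA16 cells with stable Gα16 and human TAAR1 | Technique: Kinetic Fluo-8 calcium fluorescence | Schedule: 17-24 h seeding, 75 min 37 °C dye, 30 min RT | Evaluation: % activation from peak over basal fluorescence ratio, DMSO-to-PEA scaled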
# OX1R antag-2 – human HCRTR1 antagonism; CHO/OX1R cells, Fluo-8 calcium fluorescence, orexin A; inhibition, % at 5 µM; O43613; actives 0.43% (n = 330,000); AID 434989;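 active means inhibition above its plate's threshold, mean inhibition of all tested compounds on the plate plus 3 SD, cut at about 37% in these data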;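 further: 0% = orexin A challenge wells and 100% = SB-334867-A antagonist wells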
# OX1R HTRF confirm – OX1R (human) antagonism, HTRF confirmed. shares compounds with OX1R antag-1. OX1R-expressing cells, HTRF antagonist assay. inhibition, % at 6.6 µM. actives 49% (n = 1,800); in the data active means inhibition above about 55%;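 further: CHO cells expressing OX1R stimulated with orexin A at about EC80; 0% = agonist challenge alone and 100% = reference antagonist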
# CHO-K1 HTRF – counter-screen: parental CHO-K1 HTRF response; shares compounds with OX1R antag-1; parental CHO-K1 cells, HTRF counterscreen; inhibition, % at 6.6 µM; actives 48% (n = 1,800); AID 493232; in the data active means inhibition above about 17%;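 further: 0% = agonist challenge with vehicle and 100% = vehicle alone without agonist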
# An asterisk follows results filed as active; . = no result shown.
SMILES,OX1R antag-1,GalR3 antagonist,TAAR1 antagonist,CHO parental Ca,TAAR1 agonist,OX1R antag-2,OX1R HTRF confirm,CHO-K1 HTRF
CC1(C)CC(NS(=O)(=O)c2ccc(F)cc2)CC(C)(C)N1,86.2*,5.8,-18.7,-8.2,-0.3,-1.6,20.1,-2.5
O=C(COC(=O)c1ccccc1O)Nc1cccc(S(=O)(=O)N2CCCC2)c1,6.4,-3.5,13.5,4.1,5.6,10.1,.,.
COc1ccc(/C=C/c2ccc3ccccc3[n+]2C)cc1OC,78.3*,.,.,4.5,.,-5.3,70.0*,85.6*
O=C(NCCc1ccccc1)[C@@H]1CC=C[C@@H]2CCN(Cc3ccc(Cl)c(Cl)c3)C(=O)[C@@H]21,81.9*,-7.4,17.4,-28.6,31.9,16.8,65.8*,4.6
CCN(CC)c1ccc(N=Nc2nn(C)c(C)c2[N+](=O)[O-])cc1,88.2*,-1.1,-21.5,-15.2,-2.9,-27.0,42.9,29.3*
COCC(C)n1c(SCC(=O)N2CCCCC2)nc2ccccc2c1=O (configuration not stated),-8.0,-3.2,1.4,-27.4,6.8,-31.2,.,.
O=C(c1ccc(F)cc1)c1ccc(N2CCCCC2)cc1,6.7,-9.6,-2.7,-8.2,-2.5,-31.9,.,.
CCOC(=O)C1Nc2ccccc2C2C(O)C(O)CC12 (configuration not stated),83.2*,-0.8,4.7,-11.8,4.4,-12.5,27.2,19.8*
CC(C)C(C=Cc1ccccc1)=NNS(=O)(=O)c1ccccc1,.,-10.2,-9.0,.,0.5,.,.,.
O=C(O)c1ccc2c3c(cccc13)C(=O)N(c1cccc3ccccc13)C2=O,24.7,-1.3,4.5,-12.2,-1.3,-9.6,.,.
Cc1cc[n+](C2=C([O-])c3ccccc3C(=O)/C2=N\S(=O)(=O)c2cccs2)cc1C,106.2*,0.6,-16.5,-12.8,3.5,-17.0,30.0,24.7*
CC(=O)Nc1c2c3c(cccc3n(C)c1=O)C(=O)c1ccccc1-2,154.0*,0.1,-17.6,-4.2,5.0,-14.5,42.9,64.6*
Cc1ccc2nc(Nc3ccccc3)c(/C=N/O)c(=O)n2c1,98.0*,-1.9,11.3,-22.1,6.3,0.1,62.3*,10.1
O=[N+]([O-])c1cnc(Nc2ccc(Cl)cn2)c([N+](=O)[O-])c1,96.9*,-4.1,-10.7,-3.4,-0.5,-4.7,47.6,45.3*
Cc1[nH]nc2c1C(c1cccs1)C(C#N)=C(N)O2 (configuration not stated),17.5,3.5,23.2,-6.4,0.2,0.0,.,.
Nc1nc(-c2ccccc2)c(CCCNc2ccccc2)c(=O)[nH]1,.,-4.8,10.0,.,2.4,.,.,.
O=C(NC(=S)Nc1ccc(S(=O)(=O)Nc2nccs2)cc1)c1ccccc1F,8.8,1.6,5.3,-2.2,1.0,-7.4,.,.
CCN(CC(=O)NCc1ccc(Cl)cc1)C(=O)c1cnc(Cl)c(Cl)c1,7.2,-7.0,-0.3,-11.8,-2.2,-33.2,.,.
O=C(O)CCCN1C(=O)c2ccc(C(=O)c3cccc([N+](=O)[O-])c3)cc2C1=O,86.5*,1.2,-2.2,-3.8,1.2,-5.3,40.1,52.5*
O=C(NCc1ccco1)C1CCCN(S(=O)(=O)c2cccc3nsnc23)C1 (configuration not stated),78.1*,-0.1,20.4,2.6,3.4,-12.9,30.6,34.1*
CCOC(=O)c1c(C)[nH]c(C(=O)OCc2ccc([N+](=O)[O-])cc2)c1C,11.4,-3.2,11.3,-12.8,-0.2,-34.4,.,.
O=C(CN1CCC(Cc2ccccc2)CC1)NCCc1ccc(F)cc1,10.6,-6.3,-27.5,4.4,2.7,-15.3,.,.
Cc1cnnc2ccc3c(no[n+]3[O-])c12,126.2*,0.0,8.1,-3.4,4.7,-4.5,43.4,53.9*
O=C1C2=C(c3ccccc31)[N+](=O)C1CCCCC1N2[O-] (configuration not stated),112.1*,-4.6,-7.1,-1.9,3.0,-11.4,45.2,44.1*
O=S(=O)(Nc1ccccc1)c1cccc2nsnc12,25.7,-10.0,-5.2,7.0,2.5,-6.5,.,.
SMILES,OX1R antag-1,GalR3 antagonist,TAAR1 antagonist,CHO parental Ca,TAAR1 agonist,OX1R antag-2,OX1R HTRF confirm,CHO-K1 HTRF
Cc1ccc(/C=C/C(=O)c2ccc([N+](=O)[O-])o2)cc1,25.5,-0.2,13.6,-7.0,3.8,-20.9,.,.
CCC(=O)N(C1=C(NC)C(=O)c2ccccc2C1=O)C(C)C,80.0*,-3.8,4.5,-10.7,2.3,-21.5,66.2*,64.2*
COc1ccc(NC(=O)CSc2ncc(-c3ccc(F)cc3)n2Cc2ccco2)cc1,33.1,-7.0,26.1,-14.2,5.3,5.9,.,.
CCN(CC)c1ccc(/C=N/NC(=O)c2c(Cl)cnn2C)c(O)c1,76.9*,-1.3,-3.8,-9.2,0.7,20.3,66.4*,11.5
COc1ccc(OC)c(-c2csc(NC(=O)CN3C(=O)NC4(CCCC4)C3=O)n2)c1,18.6,-3.2,6.4,-7.9,3.8,-27.5,.,.
Cc1cccc2nc(-c3cccc(NC(=O)c4ccc(Cl)cc4)c3)cn12,84.2*,-0.6,-5.8,-26.7,-1.0,-18.2,78.7*,24.4*
COc1ccc2cc3cc(C(=O)NCCc4ccc(OC)c(OC)c4)oc3nc2c1,43.0,-7.4,44.8,-22.1,16.3,-21.5,.,.
COc1cc(-c2cc(C(=O)Nc3ccc(S(=O)(=O)Nc4ncccn4)cc3)c3ccccc3n2)cc(OC)c1OC,-0.2,2.5,-33.3,1.0,-0.1,-3.3,.,.
COc1cccc2cc(C(=O)NCc3ccccn3)c(=O)oc12,115.8*,2.8,7.5,-3.7,5.8,-6.7,33.3,33.6*
NC(=O)CSc1ncc(-c2ccc([N+](=O)[O-])cc2)[nH]1,80.5*,-0.2,-7.9,-1.7,2.2,-8.5,39.7,33.5*
CCn1c(SCc2nc(-c3cccs3)no2)nnc1-c1c[nH]c2ccccc12,81.0*,-5.9,49.7*,-25.4,18.3,10.2,43.4,2.8
Cc1cccn2c(=O)c3cc(C(=O)NCCN4CCOCC4)c(=N)n(CCc4ccccc4)c3nc12,108.8*,-3.1,14.4,-19.6,12.4,-33.9,56.8*,71.7*
CN1c2ccccc2C(O)=C(C(=S)Nc2ccc(F)c(Cl)c2)S1(=O)=O,81.8*,-2.8,7.0,-15.0,6.7,-7.5,50.7,14.1
Cc1ccnc(NC(=O)c2ccc([N+](=O)[O-])o2)c1,94.0*,-3.6,2.1,-3.2,1.5,-20.3,51.3,68.2*

# Source: PubChem
